For assay [1], the target named is T1, Dual specificity tyrosine-phosphorylation-regulated kinase 2 (Homo sapiens) (UniProt Q92630).
T1 sequence (whole entry): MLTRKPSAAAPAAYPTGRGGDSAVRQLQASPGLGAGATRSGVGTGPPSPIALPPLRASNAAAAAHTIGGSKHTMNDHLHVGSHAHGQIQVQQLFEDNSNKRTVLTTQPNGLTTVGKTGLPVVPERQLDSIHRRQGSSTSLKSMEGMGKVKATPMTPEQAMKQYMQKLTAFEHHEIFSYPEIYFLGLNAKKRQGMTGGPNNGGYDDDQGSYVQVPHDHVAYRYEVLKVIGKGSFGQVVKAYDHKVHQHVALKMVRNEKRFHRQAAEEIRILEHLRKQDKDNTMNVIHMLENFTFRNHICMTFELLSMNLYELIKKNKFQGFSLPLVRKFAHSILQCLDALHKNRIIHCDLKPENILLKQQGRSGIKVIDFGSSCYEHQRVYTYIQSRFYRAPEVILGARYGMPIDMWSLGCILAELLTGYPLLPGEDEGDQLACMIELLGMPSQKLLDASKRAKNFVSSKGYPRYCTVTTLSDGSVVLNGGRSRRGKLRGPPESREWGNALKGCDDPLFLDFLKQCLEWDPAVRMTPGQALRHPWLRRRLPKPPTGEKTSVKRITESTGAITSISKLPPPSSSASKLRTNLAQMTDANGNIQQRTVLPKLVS
The assay is described as follows: Inhibition of DYRK2 at 1 uM.

The target of assay [2] is Serine/threonine-protein kinase Nek7 (Homo sapiens) (UniProt Q8TDX7). The assay is described as follows: Inhibition of NEK7 at 1 uM.
Assay [3] deals with Protein kinase C delta type (Homo sapiens) (UniProt Q05655). The assay is described as follows: Inhibition of PRKCD at 1 uM.
Assay [4] has as its target Glycogen synthase kinase-3 beta (Homo sapiens) (UniProt P49841). As to the kind of experiment: Inhibition of GSK3B at 1 uM. Summed up:
(§1)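 Single-concentration screen on the Ambit KINOMEscan platform, run against a panel of 250–400 kinases. Per-kinase inhibition was also summarized as S(90), the fraction of kinases inhibited by more than 90%.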

In assay [5] the target is T2, Dual specificity mitogen-activated protein kinase kinase 3 (Homo sapiens) (UniProt P46734).
T2 sequence (whole entry): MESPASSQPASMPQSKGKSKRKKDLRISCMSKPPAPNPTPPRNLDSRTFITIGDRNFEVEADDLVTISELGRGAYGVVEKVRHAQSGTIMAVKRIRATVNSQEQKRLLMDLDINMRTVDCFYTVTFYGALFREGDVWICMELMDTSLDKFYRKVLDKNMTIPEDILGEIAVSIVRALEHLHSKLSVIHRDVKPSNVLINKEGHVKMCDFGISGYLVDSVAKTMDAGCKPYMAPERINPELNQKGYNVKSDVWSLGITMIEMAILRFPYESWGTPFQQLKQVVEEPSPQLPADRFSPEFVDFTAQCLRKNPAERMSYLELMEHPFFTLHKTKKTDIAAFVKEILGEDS
The assay is described as follows: Inhibition of MEK3 at 1 uM.

In assay [6] the target is Casein kinase I isoform delta (Homo sapiens) (UniProt P48730). The assay is described as follows: Inhibition of CSNK1D at 1 uM. Summed up:
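Single-concentration screen using Ambit Bioscience KINOMEscan technology across a panel of 250–400 kinases. Per-kinase inhibition from this screen was summarized as S(90), the fraction of kinases inhibited by more than 90%.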

Assay [7] deals with Serine/threonine-protein kinase RIO2 (Homo sapiens) (UniProt Q9BVS4). As to the kind of experiment: Inhibition of RIOK2 at 1 uM.
The target of assay [8] is RAF proto-oncogene serine/threonine-protein kinase (Homo sapiens) (UniProt P04049). As to the kind of experiment: Inhibition of RAF1 at 1 uM.
Assay [9] deals with Vascular endothelial growth factor receptor 2 (Homo sapiens) (UniProt P35968). As to the kind of experiment: Inhibition of VEGFR2 at 1 uM.
The target of assay [10] is T3, Serine/threonine-protein kinase ULK2 (Homo sapiens) (UniProt Q8IYT8).
T3 sequence (whole entry): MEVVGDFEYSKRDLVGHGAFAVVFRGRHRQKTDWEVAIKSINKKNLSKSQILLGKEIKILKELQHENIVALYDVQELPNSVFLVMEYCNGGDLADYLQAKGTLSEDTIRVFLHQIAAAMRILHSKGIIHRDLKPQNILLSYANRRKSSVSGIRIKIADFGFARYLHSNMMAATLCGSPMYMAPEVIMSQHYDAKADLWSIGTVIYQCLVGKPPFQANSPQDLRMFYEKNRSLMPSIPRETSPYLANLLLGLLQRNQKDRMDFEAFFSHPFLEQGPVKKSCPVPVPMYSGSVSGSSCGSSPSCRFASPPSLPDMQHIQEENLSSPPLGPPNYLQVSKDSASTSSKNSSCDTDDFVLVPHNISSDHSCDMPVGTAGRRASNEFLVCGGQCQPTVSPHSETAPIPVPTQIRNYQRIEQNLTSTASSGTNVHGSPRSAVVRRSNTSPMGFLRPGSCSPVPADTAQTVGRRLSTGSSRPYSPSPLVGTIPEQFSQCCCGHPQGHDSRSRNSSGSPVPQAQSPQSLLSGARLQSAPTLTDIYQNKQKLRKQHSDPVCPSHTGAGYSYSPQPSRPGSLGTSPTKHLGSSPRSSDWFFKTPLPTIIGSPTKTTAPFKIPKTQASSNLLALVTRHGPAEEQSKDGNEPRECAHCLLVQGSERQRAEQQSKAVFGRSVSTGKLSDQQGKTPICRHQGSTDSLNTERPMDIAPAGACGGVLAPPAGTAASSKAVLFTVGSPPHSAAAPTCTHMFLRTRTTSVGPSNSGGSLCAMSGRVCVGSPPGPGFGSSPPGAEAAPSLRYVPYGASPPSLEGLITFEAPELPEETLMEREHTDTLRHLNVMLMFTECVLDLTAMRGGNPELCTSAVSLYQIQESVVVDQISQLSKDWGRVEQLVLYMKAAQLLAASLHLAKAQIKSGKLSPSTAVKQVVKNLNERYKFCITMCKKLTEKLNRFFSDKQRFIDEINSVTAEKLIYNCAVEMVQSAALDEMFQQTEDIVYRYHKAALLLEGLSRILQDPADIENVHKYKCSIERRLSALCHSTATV
The assay is described as follows: Inhibition of ULK2 at 1 uM.

For assay [11], the target named is MAP/microtubule affinity-regulating kinase 3 (Homo sapiens) (UniProt P27448). As to the kind of experiment: Inhibition of MARK3 at 1 uM. The method in brief: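 Kinase-panel screen using KINOMEscan technology, with 250–400 kinases per panel. Each compound was tested at a single concentration, and inhibition of each kinase was recorded. Selectivity was summarised as S(90), the fraction of kinases inhibited by more than 90%.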

Assay [12] concerns the target Receptor-type tyrosine-protein kinase FLT3 (Homo sapiens) (UniProt P36888). The assay is described as follows: Inhibition of FLT3 at 1 uM. Summed up:
as §1

Here are results for ten compounds from ChEMBL document CHEMBL1165965, “Synthesis and structure-activity relationships of 1,2,3,4-tetrahydropyrido[2,3-b]pyrazines as potent and selective inhibitors of the anaplastic lymphoma kinase” (Bioorg Med Chem, 2010).

The inhibition is the percentage by which the read-out fell short of the control. A higher inhibition goes with a strong effect.

Sequence of Serine/threonine-protein kinase Nek7 (Homo sapiens) (Q8TDX7 whole entry, looked up): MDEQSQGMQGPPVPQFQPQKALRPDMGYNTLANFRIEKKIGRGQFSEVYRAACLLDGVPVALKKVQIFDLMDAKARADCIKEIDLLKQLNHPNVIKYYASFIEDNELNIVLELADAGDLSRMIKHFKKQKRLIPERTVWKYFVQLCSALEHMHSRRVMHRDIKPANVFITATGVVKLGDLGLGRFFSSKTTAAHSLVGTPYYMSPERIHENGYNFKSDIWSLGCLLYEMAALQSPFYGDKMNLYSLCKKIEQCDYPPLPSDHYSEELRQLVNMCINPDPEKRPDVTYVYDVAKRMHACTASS
Sequence of Vascular endothelial growth factor receptor 2 (Homo sapiens) (P35968 whole entry): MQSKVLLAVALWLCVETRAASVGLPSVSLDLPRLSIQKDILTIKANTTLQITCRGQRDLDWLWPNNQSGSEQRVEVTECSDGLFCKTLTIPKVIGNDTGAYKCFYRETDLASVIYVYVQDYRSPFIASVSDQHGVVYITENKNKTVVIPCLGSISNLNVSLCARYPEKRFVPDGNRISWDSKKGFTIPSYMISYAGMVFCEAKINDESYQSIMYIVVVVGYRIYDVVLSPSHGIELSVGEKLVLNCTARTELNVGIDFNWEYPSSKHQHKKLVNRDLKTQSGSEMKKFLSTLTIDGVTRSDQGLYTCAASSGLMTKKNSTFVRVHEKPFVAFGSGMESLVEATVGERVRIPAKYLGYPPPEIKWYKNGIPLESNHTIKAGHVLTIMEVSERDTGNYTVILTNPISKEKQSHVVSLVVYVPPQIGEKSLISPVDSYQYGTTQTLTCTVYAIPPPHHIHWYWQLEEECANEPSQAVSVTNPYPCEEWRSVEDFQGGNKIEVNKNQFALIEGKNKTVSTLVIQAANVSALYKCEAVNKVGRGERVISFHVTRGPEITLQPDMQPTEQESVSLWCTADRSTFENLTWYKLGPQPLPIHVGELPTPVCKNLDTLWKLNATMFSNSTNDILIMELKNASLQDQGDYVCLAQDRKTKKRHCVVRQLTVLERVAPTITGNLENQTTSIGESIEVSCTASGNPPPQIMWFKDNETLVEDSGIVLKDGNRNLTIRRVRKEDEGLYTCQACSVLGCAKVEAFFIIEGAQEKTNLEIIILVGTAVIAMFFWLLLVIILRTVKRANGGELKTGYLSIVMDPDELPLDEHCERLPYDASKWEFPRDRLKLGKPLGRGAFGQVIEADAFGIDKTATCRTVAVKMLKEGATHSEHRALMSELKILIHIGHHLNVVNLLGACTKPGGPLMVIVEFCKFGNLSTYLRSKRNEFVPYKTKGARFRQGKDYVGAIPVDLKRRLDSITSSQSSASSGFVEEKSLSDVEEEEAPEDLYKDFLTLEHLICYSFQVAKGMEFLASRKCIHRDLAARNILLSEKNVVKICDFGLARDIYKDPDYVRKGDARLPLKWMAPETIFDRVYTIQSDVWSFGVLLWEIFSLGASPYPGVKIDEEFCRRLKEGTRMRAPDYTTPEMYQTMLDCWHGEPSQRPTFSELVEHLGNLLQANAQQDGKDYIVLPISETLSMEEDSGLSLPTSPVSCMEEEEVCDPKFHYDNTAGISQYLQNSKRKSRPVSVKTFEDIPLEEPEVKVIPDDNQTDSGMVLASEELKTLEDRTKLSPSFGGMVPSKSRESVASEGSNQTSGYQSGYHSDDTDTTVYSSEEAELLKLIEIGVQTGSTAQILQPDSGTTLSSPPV
Sequence of Serine/threonine-protein kinase RIO2 (Homo sapiens) (Q9BVS4 whole entry, looked up): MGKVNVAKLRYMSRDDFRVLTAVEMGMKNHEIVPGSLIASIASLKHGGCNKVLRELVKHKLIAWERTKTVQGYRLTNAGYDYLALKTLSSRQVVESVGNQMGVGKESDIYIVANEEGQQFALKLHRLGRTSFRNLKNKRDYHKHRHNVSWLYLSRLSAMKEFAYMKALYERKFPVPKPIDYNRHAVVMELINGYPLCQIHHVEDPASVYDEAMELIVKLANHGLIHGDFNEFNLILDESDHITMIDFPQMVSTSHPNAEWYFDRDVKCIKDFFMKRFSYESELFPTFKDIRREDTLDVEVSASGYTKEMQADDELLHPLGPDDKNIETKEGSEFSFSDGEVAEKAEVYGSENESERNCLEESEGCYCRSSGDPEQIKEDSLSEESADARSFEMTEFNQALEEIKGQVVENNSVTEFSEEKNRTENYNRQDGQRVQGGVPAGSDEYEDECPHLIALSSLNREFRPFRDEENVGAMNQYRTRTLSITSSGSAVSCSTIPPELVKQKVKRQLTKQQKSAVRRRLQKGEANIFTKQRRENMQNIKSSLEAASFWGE
Sequence of MAP/microtubule affinity-regulating kinase 3 (Homo sapiens) (P27448 whole entry, looked up): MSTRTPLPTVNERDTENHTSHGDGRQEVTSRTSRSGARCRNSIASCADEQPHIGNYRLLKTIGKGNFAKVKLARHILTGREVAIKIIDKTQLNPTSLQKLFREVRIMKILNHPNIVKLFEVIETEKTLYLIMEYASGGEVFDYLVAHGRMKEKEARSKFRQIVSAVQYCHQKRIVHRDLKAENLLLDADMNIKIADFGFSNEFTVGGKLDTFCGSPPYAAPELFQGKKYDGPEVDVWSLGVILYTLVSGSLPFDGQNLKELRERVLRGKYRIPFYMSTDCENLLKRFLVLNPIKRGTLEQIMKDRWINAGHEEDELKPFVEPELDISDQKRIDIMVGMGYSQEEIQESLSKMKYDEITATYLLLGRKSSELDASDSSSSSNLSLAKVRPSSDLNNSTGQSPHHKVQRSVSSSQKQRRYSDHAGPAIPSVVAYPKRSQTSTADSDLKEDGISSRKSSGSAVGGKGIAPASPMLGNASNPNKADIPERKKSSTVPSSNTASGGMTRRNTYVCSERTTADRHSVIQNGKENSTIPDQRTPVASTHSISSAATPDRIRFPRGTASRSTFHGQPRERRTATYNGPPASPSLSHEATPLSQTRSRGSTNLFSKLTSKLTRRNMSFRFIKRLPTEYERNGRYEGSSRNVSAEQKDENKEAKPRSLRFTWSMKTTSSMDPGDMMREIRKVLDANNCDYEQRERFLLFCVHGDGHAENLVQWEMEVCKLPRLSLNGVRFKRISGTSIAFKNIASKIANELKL
Sequence of RAF proto-oncogene serine/threonine-protein kinase (Homo sapiens) (P04049 whole entry): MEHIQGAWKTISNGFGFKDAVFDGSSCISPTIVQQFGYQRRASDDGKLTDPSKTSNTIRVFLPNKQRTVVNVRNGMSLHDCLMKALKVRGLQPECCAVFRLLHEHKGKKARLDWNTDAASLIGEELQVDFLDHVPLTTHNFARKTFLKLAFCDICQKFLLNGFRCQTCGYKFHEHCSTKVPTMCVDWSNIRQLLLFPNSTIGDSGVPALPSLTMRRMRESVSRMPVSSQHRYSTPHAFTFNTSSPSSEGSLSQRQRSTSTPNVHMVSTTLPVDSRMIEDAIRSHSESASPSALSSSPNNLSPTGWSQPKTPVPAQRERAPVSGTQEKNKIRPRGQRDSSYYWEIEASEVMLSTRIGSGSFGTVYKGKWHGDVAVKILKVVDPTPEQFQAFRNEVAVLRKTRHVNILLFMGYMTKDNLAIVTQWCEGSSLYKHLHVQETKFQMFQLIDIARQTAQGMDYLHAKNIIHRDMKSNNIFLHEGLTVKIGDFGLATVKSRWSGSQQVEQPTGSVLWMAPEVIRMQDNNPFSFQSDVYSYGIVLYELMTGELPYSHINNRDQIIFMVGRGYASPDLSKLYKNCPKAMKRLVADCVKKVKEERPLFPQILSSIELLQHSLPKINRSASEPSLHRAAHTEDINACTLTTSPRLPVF
Sequence of Glycogen synthase kinase-3 beta (Homo sapiens) (P49841 whole entry, looked up): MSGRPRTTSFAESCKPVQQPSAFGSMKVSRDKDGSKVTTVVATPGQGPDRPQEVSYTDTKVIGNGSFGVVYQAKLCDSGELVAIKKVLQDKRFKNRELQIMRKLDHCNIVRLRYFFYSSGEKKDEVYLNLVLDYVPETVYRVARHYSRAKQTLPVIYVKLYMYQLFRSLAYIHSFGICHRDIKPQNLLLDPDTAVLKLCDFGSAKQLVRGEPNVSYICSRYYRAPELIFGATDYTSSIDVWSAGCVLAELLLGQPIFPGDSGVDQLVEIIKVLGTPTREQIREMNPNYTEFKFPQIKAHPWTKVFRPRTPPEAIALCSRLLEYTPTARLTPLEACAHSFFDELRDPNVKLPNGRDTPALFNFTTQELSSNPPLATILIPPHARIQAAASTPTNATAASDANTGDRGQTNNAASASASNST
Sequence of Protein kinase C delta type (Homo sapiens) (Q05655 whole entry, looked up): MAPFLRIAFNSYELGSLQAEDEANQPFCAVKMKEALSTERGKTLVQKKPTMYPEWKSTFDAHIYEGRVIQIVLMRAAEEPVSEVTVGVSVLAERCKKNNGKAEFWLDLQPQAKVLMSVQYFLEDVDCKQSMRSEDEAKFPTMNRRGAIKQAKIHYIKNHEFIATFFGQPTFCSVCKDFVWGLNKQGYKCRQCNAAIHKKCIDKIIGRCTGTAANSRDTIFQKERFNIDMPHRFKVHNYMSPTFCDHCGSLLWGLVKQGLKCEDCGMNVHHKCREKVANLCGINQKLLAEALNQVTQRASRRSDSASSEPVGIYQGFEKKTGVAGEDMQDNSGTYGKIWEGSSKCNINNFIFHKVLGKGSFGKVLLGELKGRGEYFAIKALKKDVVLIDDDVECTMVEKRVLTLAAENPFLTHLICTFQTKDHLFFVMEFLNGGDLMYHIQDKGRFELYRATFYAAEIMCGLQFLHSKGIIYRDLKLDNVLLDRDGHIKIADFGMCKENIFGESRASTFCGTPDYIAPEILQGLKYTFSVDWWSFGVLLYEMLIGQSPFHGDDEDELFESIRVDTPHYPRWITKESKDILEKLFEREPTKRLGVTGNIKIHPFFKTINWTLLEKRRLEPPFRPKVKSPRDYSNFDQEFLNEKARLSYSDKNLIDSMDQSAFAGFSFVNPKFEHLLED

Regarding `FC(F)(F)c1ccc(Cl)cc1CN1CCNc2ncc(-c3ccnc(N4CCNCC4)c3)cc21`, the inhibition in assay [1], in assay [2], in assay [3], in [4], in [5] and in [6] was less than 50% in each case. Also, the inhibition in assay [7] was less than 50%; in [8] it was less than 50%; in assay [9], less than 50%; in [10], 78%; in assay [11], less than 50%; in assay [12] it was 95%.

Regarding `CN1CCN(c2ccc(-c3cnc4c(c3)N(Cc3cc(Cl)ccc3Cl)CCN4)cn2)CC1`, the inhibition in assay [1], in [2], in assay [3], in [4], in [5] and in assay [6] was less than 50% in each case. Moreover, the inhibition was less than 50% in assay [7]; less than 50% in assay [8]; less than 50% in assay [9]; less than 50% in [10]; less than 50% in assay [11]; 90% in assay [12].

Regarding `COC1CCN(C(=O)c2ccc(-c3cnc4c(c3)N(Cc3cc(Cl)ccc3C(F)(F)F)CCN4)cc2)CC1`, the inhibition in assay [3], in assay [4], in assay [6], in assay [8], in [9] and in assay [11] was less than 50% each time. The same compound registered an inhibition in [12] of 80.7%.

As to `O=C(c1ccc(-c2cnc3c(c2)N(Cc2cc(Cl)ccc2C(F)(F)F)CCN3)cc1)N1CCCCC1`, the inhibition in [3], in assay [4], in assay [6], in assay [8], in [9] and in assay [11] was less than 50% each time. The same compound showed an inhibition in assay [12] of less than 50%.

Regarding `O=C(O)c1ccc(-c2cnc3c(c2)N(Cc2cc(Cl)ccc2C(F)(F)F)CCN3)cc1`, the inhibition in [3], in assay [4], in [6], in assay [8], in assay [9] and in [11] was less than 50% each time. In addition, the inhibition in assay [12] is less than 50%.

In the case of `CN1CCN(c2ccc(-c3cnc4c(c3)N(Cc3cc(F)ccc3F)CCN4)cn2)CC1`, the inhibition in assay [1], in assay [2], in assay [3], in [4], in assay [5] and in [6] was less than 50% throughout. Further, the inhibition is less than 50% in assay [7]; less than 50% in [8]; less than 50% in assay [9]; less than 50% in [10]; less than 50% in assay [11]; 64% in assay [12].

On to `O=C(c1ccc(-c2cnc3c(c2)N(Cc2cc(Cl)ccc2C(F)(F)F)CCN3)cc1)N1CCC(N2CCCC2)CC1`, for which the inhibition in assay [3], in assay [4], in [6], in [8], in assay [9] and in [11] was less than 50% each time. The compound also showed an inhibition in [12] of 99.3%.

In the case of `CN1CCN(c2ccc(-c3cnc4c(c3)N(Cc3c(F)ccc(F)c3Cl)CCN4)cn2)CC1`, the inhibition in assay [1], in [2], in assay [3], in assay [4], in [5] and in assay [6] was less than 50% each time. Also, the inhibition in [7], in assay [8], in assay [9], in assay [10], in [11] and in assay [12] was less than 50% each time.

As to `CC(=O)N1CCN(c2cc(-c3cnc4c(c3)N(Cc3cc(Cl)ccc3C(F)(F)F)CCN4)ccn2)CC1`, the inhibition in assay [1], in [2], in assay [3], in assay [4], in assay [5] and in [6] was less than 50% each time. The inhibition is less than 50% in assay [7]; less than 50% in [8]; less than 50% in assay [9]; less than 50% in assay [10]; less than 50% in [11]; 83% in [12].

With `CN1CCN(c2ccc(-c3cnc4c(c3)N(Cc3cc(Cl)ccc3C(F)(F)F)CCN4)cn2)CC1`, the inhibition in assay [1], in [2], in assay [3], in assay [4], in [5] and in assay [6] was less than 50% each time. The inhibition in assay [7] was less than 50%; in [8], less than 50%; in assay [9], less than 50%; in [10], less than 50%; in assay [11], less than 50%; in [12], 88%.
